In ChEMBL document CHEMBL3997810, “A Novel Potent Anticancer Compound Optimized from a Natural Oridonin Scaffold Induces Apoptosis and Cell Cycle Arrest through the Mitochondrial Pathway” (J Med Chem, 2017):
Activity calls are given as the source filed them. No cut-off for these calls is given here.

Legend:
Mus musculus = experiment: Toxicity in Balb/c nude mouse xenografted with human MCF7 cells assessed as morphological changes in lungs at 20 mg/kg/day, iv for 4 weeks by hematoxylin and eosin staining based microscopic method; format: organism-based; settings: in vivo, 672 h
Summary of the method: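 Male BALB/c nude mice aged six weeks received 1 × 10^6 MCF-7 cells subcutaneously in the right flank. After 7 d they were randomized and dosed 20 mg/kg iv once daily in 10% DMF/2% poloxamer/88% saline; saline control. Heart, liver, spleen, lung and kidney were fixed in 4% paraformaldehyde, paraffin-embedded, sectioned at 5 μm, H&E stained and examined microscopically.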

MCF7 [1] = experiment: Induction of apoptosis in human MCF7 cells assessed as increase in Bad protein expression at 0.5 to 1 uM after 48 hrs by Western blot method; format: functional, cell-based
Summary of the method: (§1)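 MCF-7 cells were treated at 0, 0.125, 0.25, 0.5 or 1 μM for 48 h, washed in ice-cold PBS and lysed on ice for 20 min. Lysates were spun at 13,000 g, 4 °C. 20 μg protein was run on SDS-PAGE and blotted to PVDF, probed overnight at 4 °C with primary antibodies, then with fluorescent secondary antibodies. Band density was expressed relative to β-actin; three independent experiments.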

Bel-7402 [2] = experiment: Cell cycle arrest in human Bel7402 cells assessed as accumulation at G2/M phase at 4 uM after 48 hrs by propidium iodide staining based flow cytometry (reference value: 56.61%); format: functional
MCF7 [3] = experiment: Induction of apoptosis in human MCF7 cells assessed as early apoptotic cells at 0.25 uM after 24 hrs by Annexin-V FITC/propidium iodide staining based flow cytometry (reference value: 2.65%); format: functional
[4] = Permeability from basolateral to apical side in human Caco2 cells at 100 uM after 5 mins by HPLC method; format: ADME, cell-based; settings: caco-2, 5 min
Bel-7402 [5] = experiment: Cell cycle arrest in human Bel7402 cells assessed as accumulation at S phase at 4 uM after 48 hrs by propidium iodide staining based flow cytometry (reference value: 8.78%); format: functional
MCF7 [6] = experiment: Cell cycle arrest in human MCF7 cells assessed as accumulation at G1 phase at 1 uM after 48 hrs by propidium iodide staining based flow cytometry (reference value: 49.77%); format: functional
Summary of the method: (§2)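 MCF-7 cells, 5 × 10^4 per well, seeded overnight, then exposed to 0.125–1 μM compound, or DMSO, for 48 h. Ethanol-fixed (70%, −20 °C, 12 h) and stained with PI/RNase at 37 °C for 30 min. Phase distribution determined by flow cytometry.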

MCF7 [7] = experiment: Induction of apoptosis in human MCF7 cells assessed as increase in cytochrome c protein expression at 0.5 to 1 uM after 48 hrs by Western blot method; format: functional, cell-based; summary of the method: as §1
[8] = Selectivity ratio of IC50 for human KB/CP4 cells to IC50 for human KB-3-1 cells
[9] = Selectivity ratio of IC50 for human L02 cells to IC50 for human Bel7402 cells
KB 3-1 = experiment: Antiproliferative activity against human KB-3-1 cells after 48 hrs by MTT assay; format: functional, cell-based; settings: KB 3-1, 48 h
Summary of the method: (§3)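 Colorimetric MTT assay. KB-3-1, NCI-H460 and Bel-7404 cells were seeded at 4000 cells/well; resistant KB/CP4, NCI-H460/MX20 and Bel-7404/CP20 were seeded at 7000 cells/well. Cells were pre-incubated 24 h at 37 °C, 5% CO2, then exposed to a compound concentration series for 48 h with DMSO ≤0.25%. Absorbance read at 570 nm. Quadruplicate wells, three repeats; means ± SD.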

MCF7 [10] = experiment: Cell cycle arrest in human MCF7 cells assessed as accumulation at G2/M phase at 0.5 uM after 48 hrs by propidium iodide staining based flow cytometry (reference value: 13.05%); format: functional; summary of the method: as §2
MCF7 [11] = experiment: Induction of ROS generation in human MCF7 cells at 1 uM after 36 hrs by DCF-DA staining based flow cytometry (reference value: 3.77%); format: functional
Summary of the method: (§4)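 MCF-7 cells exposed to 0–1 μM compound for 36 h, with DMSO as control; one arm pre-incubated with 2.5 mM NAC. Cells then loaded with DCF-DA at 37 °C for 15 min, harvested and resuspended in PBS. Fraction of DCF-positive cells measured by flow cytometry at Ex 480/Em 525 nm.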

Bel-7402 [12] = experiment: Cell cycle arrest in human Bel7402 cells assessed as accumulation at G1 phase at 1 uM after 48 hrs by propidium iodide staining based flow cytometry (reference value: 34.61%); format: functional
MCF7 [13] = experiment: Cell cycle arrest in human MCF7 cells assessed as accumulation at G2/M phase at 0.25 uM after 48 hrs by propidium iodide staining based flow cytometry (reference value: 13.05%); format: functional; summary of the method: as §2
Bel-7402 [14] = experiment: Cell cycle arrest in human Bel7402 cells assessed as accumulation at G2/M phase at 1 uM after 48 hrs by propidium iodide staining based flow cytometry (reference value: 56.61%); format: functional
NCI-H460 = experiment: Antiproliferative activity against human NCI-H460 cells after 48 hrs by MTT assay; format: functional, cell-based; settings: NCI-H460, 48 h; summary of the method: as §3
MCF7 [15] = experiment: Induction of mitochondrial membrane potential depolarization in human MCF7 cells assessed as ratio of red fluorescence to green fluorescence at 1 uM after 36 hrs by JC1 staining based fluorescence microscopic method (reference value: 1.433); format: functional
Summary of the method: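 MCF-7 cells were treated with 0, 0.25, 0.5 or 1 μM for 36 h and loaded with 10 μg/mL JC-1 for 30 min at 37 °C, then washed in PBS. Monomers were read at ex 490/em 535 nm and aggregates at ex 525/em 600 nm, by plate reader or fluorescence microscopy. The red/green ratio came from 10,000 cells per group, in triplicate, mean ± SD.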

[16] = Antiproliferative activity against human NCI-H460/MX20 cells after 48 hrs by MTT assay; format: functional, cell-based; settings: NCI-H460/MX20, 48 h; summary of the method: as §3
MCF7 [17] = experiment: Induction of apoptosis in human MCF7 cells assessed as late apoptotic cells at 0.125 uM after 24 hrs by Annexin-V FITC/propidium iodide staining based flow cytometry (reference value: 0.255%); format: functional
MCF7 [18] = experiment: Induction of ROS generation in human MCF7 cells at 1 uM after 36 hrs in presence of ROS scavenger NAC by DCF-DA staining based flow cytometry; format: functional, cell-based; summary of the method: as §4
Bel-7402 [19] = experiment: Cell cycle arrest in human Bel7402 cells assessed as accumulation at S phase at 1 uM after 48 hrs by propidium iodide staining based flow cytometry (reference value: 8.78%); format: functional
MCF7 [20] = experiment: Cell cycle arrest in human MCF7 cells assessed as accumulation at G1 phase at 0.5 uM after 48 hrs by propidium iodide staining based flow cytometry (reference value: 49.77%); format: functional; summary of the method: as §2
MCF7 [21] = experiment: Cell cycle arrest in human MCF7 cells assessed as accumulation at G1 phase at 0.25 uM after 48 hrs by propidium iodide staining based flow cytometry (reference value: 49.77%); format: functional; summary of the method: as §2
MCF7 [22] = experiment: Induction of apoptosis in human MCF7 cells assessed as late apoptotic cells at 0.5 uM after 24 hrs by Annexin-V FITC/propidium iodide staining based flow cytometry (reference value: 0.255%); format: functional
MCF7 [23] = experiment: Induction of apoptosis in human MCF7 cells assessed as chromatin condensation at 0.125 to 1 uM after 36 hrs by Hoechst 33342 staining based fluorescence microscopic method; format: functional, cell-based

C=C1C(=O)[C@]23[C@H](OC(=O)/C=C/c4ccccc4)[C@H]1CC[C@H]2[C@]12C=CCC(C)(C)[C@H]1[C@H](O)[C@]3(O)OC2
Activity (Mus musculus): Non-Toxic | Activity (MCF7 [1]): Active | Activity (Bel-7402 [2]): 63.11% | Activity (MCF7 [3]): 8.29% | permeability [4]: Permeable | Activity (Bel-7402 [5]): 9.55% | Activity (MCF7 [6]): 35.75% | Activity (MCF7 [7]): Active | Ratio IC50 [8]: <1 | Ratio IC50 [9]: 4.07 | IC50 (KB 3-1): 5.7 µM | Activity (MCF7 [10]): 24.23% | Activity (MCF7 [11]): 24.31% | Activity (Bel-7402 [12]): 32.12% | Activity (MCF7 [13]): 16.73% | Activity (Bel-7402 [14]): 59.37% | IC50 (NCI-H460): 2.62 µM | Ratio (MCF7 [15]): 0.385 | IC50 [16]: 13.6 µM | Activity (MCF7 [17]): 9.32% | Activity (MCF7 [18]): inactive | Activity (Bel-7402 [19]): 8.51% | Activity (MCF7 [20]): 43.87% | Activity (MCF7 [21]): 49.37% | Activity (MCF7 [22]): 30.2% | Activity (MCF7 [23]): Active
